Activity calls are given as the source filed them. The calls are words filed in the database; no cut-off is given here.
Columns and labels:
Format in all cases: functional, cell-based
SW-1736 [1] = experiment: Cytotoxicity against human SW1736 cells after 96 hrs by sulforhodamine B assay; conditions: SW-1736, 96 h
Summary of the method: (§1)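 Human tumour cell lines in 96-well plates, exposed to test compounds for 96 h, then read by colorimetric sulforhodamine B staining. Viable cells are expressed as % of untreated controls. IC50 is taken from dose–response curves, top concentration 30 µM, as the mean of at least three independent experiments (variation generally 10%). Compounds are given as DMSO solutions or as an aqueous liposomal formulation.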

DLD-1 [2] = experiment: Cytotoxicity against human DLD1 cells at 30 uM after 96 hrs by sulforhodamine B assay
Summary of the method: (§2)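 Growth inhibition at the highest tested concentration, 30 µM, after 96 h exposure in 96-well plates. Read by SRB staining as % viable cells relative to untreated controls, from at least three independent experiments.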

[3] = Cytotoxicity against human 518A2 cells after 96 hrs by sulforhodamine B assay; conditions: 518A2, 96 h; summary of the method: as §1
MCF7 [4] = experiment: Cytotoxicity against human MCF7 cells after 96 hrs by sulforhodamine B assay; conditions: MCF7, 96 h; summary of the method: as §1
HCT-116 [5] = experiment: Cytotoxicity against human HCT116 cells after 96 hrs by sulforhodamine B assay; conditions: HCT-116, 96 h; summary of the method: as §1
SW480 [6] = experiment: Cytotoxicity against human SW480 cells after 96 hrs by sulforhodamine B assay; conditions: SW480, 96 h; summary of the method: as §1
FaDu [7] = experiment: Cytotoxicity against human FADU cells after 96 hrs by sulforhodamine B assay; summary of the method: as §1
[8] = Cytotoxicity against human liposarcoma cells after 96 hrs by sulforhodamine B assay; summary of the method: as §1
A549 [9] = experiment: Cytotoxicity against human A549 cells after 96 hrs by sulforhodamine B assay; conditions: A549, 96 h; summary of the method: as §1
HCT-8 [10] = experiment: Cytotoxicity against human HCT8 cells after 96 hrs by sulforhodamine B assay; conditions: HCT-8, 96 h; summary of the method: as §1
HT-29 [11] = experiment: Cytotoxicity against human HT-29 cells after 96 hrs by sulforhodamine B assay; conditions: HT-29, 96 h; summary of the method: as §1
A-431 [12] = experiment: Cytotoxicity against human A431 cells after 96 hrs by sulforhodamine B assay; conditions: A-431, 96 h; summary of the method: as §1
8505C [13] = experiment: Cytotoxicity against human 8505C cells after 96 hrs by sulforhodamine B assay; summary of the method: as §1
[14] = Cytotoxicity against human A253 cells after 96 hrs by sulforhodamine B assay; conditions: A253, 96 h; summary of the method: as §1
A2780 [15] = experiment: Cytotoxicity against human A2780 cells after 96 hrs by sulforhodamine B assay; conditions: A2780, 96 h; summary of the method: as §1
DLD-1 [16] = experiment: Cytotoxicity against human DLD1 cells after 96 hrs by sulforhodamine B assay; conditions: DLD-1, 96 h; summary of the method: as §1
FaDu [17] = experiment: Cytotoxicity against human FADU cells at 30 uM after 96 hrs by sulforhodamine B assay; summary of the method: as §2
A2780 [18] = experiment: Cytotoxicity against human A2780 cells at 30 uM after 96 hrs by sulforhodamine B assay; summary of the method: as §2
Homo sapiens = species on record: Homo sapiens; experiment: Cytotoxicity against human liposarcoma cells at 30 uM after 96 hrs by sulforhodamine B assay; summary of the method: as §2
8505C [19] = experiment: Cytotoxicity against human 8505C cells at 30 uM after 96 hrs by sulforhodamine B assay; summary of the method: as §2
SW480 [20] = experiment: Cytotoxicity against human SW480 cells at 30 uM after 96 hrs by sulforhodamine B assay; summary of the method: as §2
HT-29 [21] = experiment: Cytotoxicity against human HT-29 cells at 30 uM after 96 hrs by sulforhodamine B assay; summary of the method: as §2
HCT-8 [22] = experiment: Cytotoxicity against human HCT8 cells at 30 uM after 96 hrs by sulforhodamine B assay; summary of the method: as §2
A-431 [23] = experiment: Cytotoxicity against human A431 cells at 30 uM after 96 hrs by sulforhodamine B assay; summary of the method: as §2
MCF7 [24] = experiment: Cytotoxicity against human MCF7 cells at 30 uM after 96 hrs by sulforhodamine B assay; summary of the method: as §2
A253 = experiment: Cytotoxicity against human A253 cells at 30 uM after 96 hrs by sulforhodamine B assay; summary of the method: as §2
A549 [25] = experiment: Cytotoxicity against human A549 cells at 30 uM after 96 hrs by sulforhodamine B assay; summary of the method: as §2
SW-1736 [26] = experiment: Cytotoxicity against human SW1736 cells at 30 uM after 96 hrs by sulforhodamine B assay; summary of the method: as §2
518A2 = experiment: Cytotoxicity against human 518A2 cells at 30 uM after 96 hrs by sulforhodamine B assay; summary of the method: as §2
HCT-116 [27] = experiment: Cytotoxicity against human HCT116 cells at 30 uM after 96 hrs by sulforhodamine B assay; summary of the method: as §2

Compound | IC50 (SW-1736 [1]) [µM] | inhibition (DLD-1 [2]) | IC50 [3] [µM] | IC50 (MCF7 [4]) [µM] | IC50 (HCT-116 [5]) [µM] | IC50 (SW480 [6]) [µM] | IC50 (FaDu [7]) [µM] | IC50 [8] [µM] | IC50 (A549 [9]) [µM] | IC50 (HCT-8 [10]) [µM] | IC50 (HT-29 [11]) [µM] | IC50 (A-431 [12]) [µM] | IC50 (8505C [13]) [µM] | IC50 [14] [µM] | IC50 (A2780 [15]) [µM] | IC50 (DLD-1 [16]) [µM] | further results
C=C(C)[C@@H]1CC[C@]2([C@H](O)C3=C(C(=O)OC)C(C(=O)OCC)N=N3)CC[C@]3(C)[C@H](CC[C@@H]4[C@@]5(C)CC[C@H](OC(C)=O)C(C)(C)[C@@H]5CC[C@]43C)[C@@H]12 (some centres not stated) | 16.4 | inactive | 21.5 | 8 | 9.8 | 7.7 | 9.9 | 19.9 | 14.8 | 10 | 12 | 7.6 | 8.9 | 12.5 | 9.1 | – | –
C=C(C)[C@@H]1CC[C@]2([C@@H]3OC(=O)C=C3N3CCCC3)CC[C@]3(C)[C@H](CC[C@@H]4[C@@]5(C)CC[C@H](OC(C)=O)C(C)(C)[C@@H]5CC[C@]43C)[C@@H]12 | 4.1 | – | 4.7 | 3.7 | 2.1 | 5.7 | 6.3 | 6 | 7.8 | 0.5 | 3.9 | 2.1 | 5.3 | 4.6 | 2.2 | 5.4 | –
C=C(C)[C@@H]1CC[C@]2([C@H](O)c3nn[nH]c3C(=O)OC)CC[C@]3(C)[C@H](CC[C@@H]4[C@@]5(C)CC[C@H](OC(C)=O)C(C)(C)[C@@H]5CC[C@]43C)[C@@H]12 | 11.8 | – | 14.8 | 14.8 | 15.6 | 14.7 | 15.1 | 18.2 | 17.3 | 13.9 | 18.2 | 16.6 | 15.4 | 10.3 | 13.4 | 15.5 | –
C=C(C)[C@@H]1CC[C@]2([C@H](O)/C=C\CO)CC[C@]3(C)[C@H](CC[C@@H]4[C@@]5(C)CC[C@H](OC(C)=O)C(C)(C)[C@@H]5CC[C@]43C)[C@@H]12 | 9 | – | 20.4 | 19.4 | 10.5 | 17.9 | 10.7 | 18.5 | 12.8 | 10.1 | 15.9 | 12.4 | 17.8 | 14.8 | 12.6 | 12.3 | –
C=C(C)[C@@H]1CC[C@]2([C@H](O)C#Cc3ccccc3)CC[C@]3(C)[C@H](CC[C@@H]4[C@@]5(C)CC[C@H](OC(C)=O)C(C)(C)[C@@H]5CC[C@]43C)[C@@H]12 | – | inactive | – | – | – | – | – | – | – | – | – | – | – | – | – | – | inhibition (FaDu [17]): inactive; inhibition (A2780 [18]): inactive; inhibition (Homo sapiens): inactive; inhibition (8505C [19]): inactive; inhibition (SW480 [20]): inactive; inhibition (HT-29 [21]): inactive; inhibition (HCT-8 [22]): inactive; inhibition (A-431 [23]): inactive; inhibition (MCF7 [24]): inactive; inhibition (A253): inactive; inhibition (A549 [25]): inactive; inhibition (SW-1736 [26]): inactive; inhibition (518A2): inactive; inhibition (HCT-116 [27]): inactive
C=C(C)[C@@H]1CC[C@]2([C@H](O)c3cnn(C)c3C(=O)OC)CC[C@]3(C)[C@H](CC[C@@H]4[C@@]5(C)CC[C@H](OC(C)=O)C(C)(C)[C@@H]5CC[C@]43C)[C@@H]12 | 22.8 | inactive | – | 12.3 | 20.4 | 7 | 17.6 | 14.1 | 24.5 | 13.4 | – | 12.4 | 10.8 | 16 | 12.7 | – | inhibition (HT-29 [21]): inactive; inhibition (518A2): inactive
C=C(C)[C@@H]1CC[C@]2([C@H](O)C#CCO)CC[C@]3(C)[C@H](CC[C@@H]4[C@@]5(C)CC[C@H](OC(C)=O)C(C)(C)[C@@H]5CC[C@]43C)[C@@H]12 | 11.5 | inactive | 11.9 | 9.9 | 11.3 | 6.9 | 11.2 | 11.4 | 11.9 | 11.6 | 11.6 | 10.5 | 8.4 | 10.3 | 10.4 | – | –
C=C(C)[C@@H]1CC[C@]2(C(=O)O)CC[C@]3(C)[C@H](CC[C@@H]4[C@@]5(C)CC[C@H](O)C(C)(C)[C@@H]5CC[C@]43C)[C@@H]12 [BETULINIC ACID] | – | – | – | – | – | – | – | 9.7 | – | – | – | – | – | – | 11 | – | –
C=C(C)[C@@H]1CC[C@]2([C@H](O)c3c(C(=O)OCC)n[nH]c3C(=O)OC)CC[C@]3(C)[C@H](CC[C@@H]4[C@@]5(C)CC[C@H](OC(C)=O)C(C)(C)[C@@H]5CC[C@]43C)[C@@H]12 | 19.2 | inactive | 16.4 | 11.3 | 14 | 11.4 | 13.9 | 14 | 18.2 | 13.4 | 17 | 11.7 | 12 | 13.2 | 13.2 | – | –
C=C(C)[C@@H]1CC[C@]2([C@@H]3OC(=O)C=C3NC3CC3)CC[C@]3(C)[C@H](CC[C@@H]4[C@@]5(C)CC[C@H](OC(C)=O)C(C)(C)[C@@H]5CC[C@]43C)[C@@H]12 | 3.9 | – | 6.2 | 4 | 3.2 | 8 | 6 | 5.8 | 6.6 | 1.9 | 5.1 | 2.9 | 6 | 4.2 | 2.5 | 4.7 | –

Reference: ChEMBL document CHEMBL1250553, “Synthesis, cytotoxicity and liposome preparation of 28-acetylenic betulin derivatives” (Bioorg Med Chem, 2010)
